Data: ChEMBL document CHEMBL1154534, “Ultrasound promoted synthesis of 2-imidazolines in water: a greener approach toward monoamine oxidase inhibitors” (Bioorg Med Chem Lett, 2009)

Experiments:
[1] = target: T1, Amine oxidase [flavin-containing] A (Rattus norvegicus, UniProt P21396); experiment: Binding affinity to MAOA imidazoline binding site in rat brain mitochondrial homogenate assessed as 4-hydroxyquinoline production by spectrophotometry; assay type: tissue-based
T1 sequence (P21396 whole entry): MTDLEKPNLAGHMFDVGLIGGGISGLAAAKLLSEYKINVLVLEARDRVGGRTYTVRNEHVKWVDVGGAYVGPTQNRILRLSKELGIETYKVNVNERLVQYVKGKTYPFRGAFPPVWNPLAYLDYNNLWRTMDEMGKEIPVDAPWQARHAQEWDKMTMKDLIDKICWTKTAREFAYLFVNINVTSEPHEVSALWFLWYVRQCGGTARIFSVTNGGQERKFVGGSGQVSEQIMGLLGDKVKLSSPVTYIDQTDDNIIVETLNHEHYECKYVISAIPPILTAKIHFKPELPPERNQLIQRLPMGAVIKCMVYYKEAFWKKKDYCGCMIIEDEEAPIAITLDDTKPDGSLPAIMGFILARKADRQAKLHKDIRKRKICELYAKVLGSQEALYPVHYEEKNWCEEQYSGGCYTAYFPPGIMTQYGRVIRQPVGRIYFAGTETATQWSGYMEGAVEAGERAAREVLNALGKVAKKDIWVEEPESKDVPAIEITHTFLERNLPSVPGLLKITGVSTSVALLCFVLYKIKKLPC
Procedure, shortened: (§1)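 Rat brain mitochondrial homogenates, with protein measured by Bradford. Fractions were preincubated for 5 min at 37 °C with 250 nM selegiline (MAO-A assay) or 250 nM clorgyline (MAO-B assay). Compounds were added in DMSO, followed 5 min later by kynuramine at its KM for each isoform. Incubation ran 30 min at 37 °C and was stopped with trichloroacetic acid, then centrifuged. 4-Hydroxyquinoline was read at 314 nm, or by fluorescence (ex 315/em 380 nm) if compounds interfered.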

[2] = target: T2, Amine oxidase [flavin-containing] B (Rattus norvegicus, UniProt P19643); experiment: Binding affinity to MAOB imidazoline binding site in rat brain mitochondrial homogenate assessed as 4-hydroxyquinoline production by spectrophotometry; assay type: tissue-based; procedure, shortened: as §1
T2 sequence (P19643 whole entry): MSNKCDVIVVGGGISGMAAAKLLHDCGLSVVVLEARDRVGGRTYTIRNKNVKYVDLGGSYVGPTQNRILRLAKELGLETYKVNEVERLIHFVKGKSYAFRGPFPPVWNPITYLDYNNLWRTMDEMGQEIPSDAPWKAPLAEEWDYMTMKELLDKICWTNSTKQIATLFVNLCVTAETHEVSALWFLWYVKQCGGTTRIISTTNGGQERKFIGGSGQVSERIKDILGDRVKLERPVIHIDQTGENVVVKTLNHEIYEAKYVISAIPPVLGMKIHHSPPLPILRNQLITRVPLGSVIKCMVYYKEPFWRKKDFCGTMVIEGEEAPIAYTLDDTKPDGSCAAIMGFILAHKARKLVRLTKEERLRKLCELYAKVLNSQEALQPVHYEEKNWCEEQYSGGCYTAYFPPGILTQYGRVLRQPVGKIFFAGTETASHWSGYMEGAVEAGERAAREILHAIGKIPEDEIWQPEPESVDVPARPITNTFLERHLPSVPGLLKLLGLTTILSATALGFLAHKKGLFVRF

Rattus norvegicus [3] = organism: Rattus norvegicus; experiment: Selectivity index, ratio of Ki rat for MAOA to Ki for rat MAOB
Rattus norvegicus [4] = organism: Rattus norvegicus; experiment: Selectivity index, ratio of Ki rat for MAOB to Ki for rat MAOA

Compound | Ki [1] | Ki [2] | Ratio Ki (Rattus norvegicus [3]) | Ratio Ki (Rattus norvegicus [4]) | IC50 [1] | IC50 [2]
c1ccc(C2=NCCN2)cc1 | 28.8 µM | 21.3 µM | 1.35 |  |  | 
COc1cc(C2=NCCN2)cc(OC)c1OC | 114 µM | 1000 µM | 0.114 |  |  | 
c1ccc(C2=NCCN2)nc1 | > 1000 µM | 25.3 µM | > 39.5 |  |  | 
Clc1ccc(C2=NCCN2)cc1 | 166 µM | 5.35 µM | 31.1 |  |  | 
O=C(Oc1ccc(C2=NCCN2)cc1)c1ccccc1 | 12.8 µM | 1.38 µM | 9.27 |  |  | 
Clc1ccccc1C1=NCCN1 | > 1000 µM | 24.6 µM | > 40.7 |  |  | 
O=[N+]([O-])c1cccc(C2=NCCN2)c1 | > 1000 µM | 19.3 µM | > 51.9 |  |  | 
Cc1ccc(C2=NCCN2)cc1 | 102 µM | 13.1 µM | 7.79 |  |  | 
COc1ccc(C2=NCCN2)cc1OC | 13.6 µM | 1000 µM | 0.013 | 73 |  | 
c1ccc2nc(C3=NCCN3)ccc2c1 | 4.86 µM | 5.32 µM | 0.91 |  | 12.7 µM | 13.3 µM
c1ccc2cc(C3=NCCN3)ccc2c1 [BENAZOLINE] | 13.9 µM | 1.49 µM | 9.32 |  |  | 
c1ccc2oc(C3=NCCN3)cc2c1 | 24.9 µM | 3.63 µM |  |  | 65 µM | 9.1 µM
c1coc(C2=NCCN2)c1 | > 1000 µM | > 1000 µM |  |  |  | 
Clc1ccc(C2=NCCN2)c(Cl)c1 | 28.8 µM | 3.98 µM | 10.5 |  |  | 
O=[N+]([O-])c1ccc(C2=NCCN2)cc1 | 181 µM | > 1000 µM | < 0.181 |  |  | 
COc1ccc(C2=NCCN2)cc1 | 15.8 µM | 32.7 µM | 0.48 |  |  | 
